From ChEMBL document CHEMBL5247578, “Effective synthesis of benzimidazoles-imidazo[1,2-a]pyrazine conjugates: A comparative study of mono-and bis-benzimidazoles for antitumor activity” (Eur J Med Chem, 2019)

Experiments:
[1] = n-Octanol/phosphate buffer partition coefficient, logP of the compound at pH 7.4 incubated for 85 mins by shake-flask method; assay type: physicochemical
How it was run: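 Octanol–water partition by shake-flask: n-octanol with 0.15 M phosphate buffer pH 7.4 at 10:1 volumes. Buffer-phase absorbance read before mixing, then shaken 50 min and centrifuged at 2500 rpm for 35 min. Buffer absorbance read again; P = (Ai−Af)/Af × Vw/Vo.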

[2] = test system: MDA-MB-468; experiment: Antiproliferative activity against human MDA-MB-468 cells assessed as cell growth inhibition at 10 uM incubated for 48 hrs by sulforhodamine B assay relative to control; assay type: functional
How it was run: (§1)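 NCI-60 single-dose screen at 10^-5 M. Cells grown in RPMI 1640 with 5% FBS and 2 mM L-glutamine, plated at 5,000–40,000 cells/well, and preincubated 24 h. Drug (DMSO stock) added and incubated 48 h at 37 °C, 5% CO2. Adherent cells fixed with cold TCA, stained with 0.4% SRB in 1% acetic acid, dye solubilized in 10 mM trizma base, A515 read. Percent growth taken against time-zero and untreated control.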

[3] = test system: Hs-578T; experiment: Antiproliferative activity against human Hs-578T cells assessed as cell growth inhibition at 10 uM incubated for 48 hrs by sulforhodamine B assay relative to control; assay type: functional; how it was run: as §1
[4] = test system: MDA-MB-231; experiment: Antiproliferative activity against human MDA-MB-231 cells assessed as cell growth inhibition at 10 uM incubated for 48 hrs by sulforhodamine B assay relative to control; assay type: functional; how it was run: as §1
[5] = test system: UO-31; experiment: Antiproliferative activity against human UO-31 cells assessed as cell growth inhibition at 10 uM incubated for 48 hrs by sulforhodamine B assay relative to control; assay type: functional; how it was run: as §1
[6] = test system: SN12C; experiment: Antiproliferative activity against human SN12C cells assessed as cell growth inhibition at 10 uM incubated for 48 hrs by sulforhodamine B assay relative to control; assay type: functional; how it was run: as §1
[7] = test system: RXF 393; experiment: Antiproliferative activity against human RXF 393 cells assessed as cell growth inhibition at 10 uM incubated for 48 hrs by sulforhodamine B assay relative to control; assay type: functional; how it was run: as §1
[8] = test system: ACHN; experiment: Antiproliferative activity against human ACHN cells assessed as cell growth inhibition at 10 uM incubated for 48 hrs by sulforhodamine B assay relative to control; assay type: functional
How it was run: (§2)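 Single-dose NCI-60 prescreen at 10^-5 M. Cells in RPMI 1640 with 5% FBS and 2 mM L-glutamine, seeded 5,000–40,000 cells/well with 24 h preincubation, then drug exposure for 48 h at 37 °C under 5% CO2. Growth read by SRB staining of TCA-fixed cells at 515 nm against time-zero and untreated controls. Negative growth values denote cell kill.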

[9] = test system: A498; experiment: Antiproliferative activity against human A498 cells assessed as cell growth inhibition at 10 uM incubated for 48 hrs by sulforhodamine B assay relative to control; assay type: functional; how it was run: as §2
[10] = test system: 786-0; experiment: Antiproliferative activity against human 786-0 cells assessed as cell growth inhibition at 10 uM incubated for 48 hrs by sulforhodamine B assay relative to control; assay type: functional; how it was run: as §2
[11] = test system: NCI/ADR-RES; experiment: Antiproliferative activity against human NCI/ADR-RES cells assessed as cell growth inhibition at 10 uM incubated for 48 hrs by sulforhodamine B assay relative to control; assay type: functional; how it was run: as §1
[12] = test system: OVCAR-8; experiment: Antiproliferative activity against human OVCAR-8 cells assessed as cell growth inhibition at 10 uM incubated for 48 hrs by sulforhodamine B assay relative to control; assay type: functional; how it was run: as §1
[13] = test system: OVCAR-5; experiment: Antiproliferative activity against human OVCAR-5 cells assessed as cell growth inhibition at 10 uM incubated for 48 hrs by sulforhodamine B assay relative to control; assay type: functional; how it was run: as §1
[14] = test system: UACC-62; experiment: Antiproliferative activity against human UACC-62 cells assessed as cell growth inhibition at 10 uM incubated for 48 hrs by sulforhodamine B assay relative to control; assay type: functional; how it was run: as §1
[15] = test system: SK-MEL-2; experiment: Antiproliferative activity against human SK-MEL-2 cells assessed as cell growth inhibition at 10 uM incubated for 48 hrs by sulforhodamine B assay relative to control; assay type: functional; how it was run: as §1
[16] = test system: LOX IMVI; experiment: Antiproliferative activity against human LOX IMVI cells assessed as cell growth inhibition at 10 uM incubated for 48 hrs by sulforhodamine B assay relative to control; assay type: functional; how it was run: as §1
[17] = test system: U-251; experiment: Antiproliferative activity against human U-251 cells assessed as cell growth inhibition at 10 uM incubated for 48 hrs by sulforhodamine B assay relative to control; assay type: functional; how it was run: as §1
[18] = test system: SNB-75; experiment: Antiproliferative activity against human SNB-75 cells assessed as cell growth inhibition at 10 uM incubated for 48 hrs by sulforhodamine B assay relative to control; assay type: functional; how it was run: as §1
[19] = test system: SNB-19; experiment: Antiproliferative activity against human SNB-19 cells assessed as cell growth inhibition at 10 uM incubated for 48 hrs by sulforhodamine B assay relative to control; assay type: functional; how it was run: as §1
[20] = test system: SW-620; experiment: Antiproliferative activity against human SW620 cells assessed as cell growth inhibition at 10 uM incubated for 48 hrs by sulforhodamine B assay relative to control; assay type: functional; how it was run: as §1
[21] = test system: KM12; experiment: Antiproliferative activity against human KM12 cells assessed as cell growth inhibition at 10 uM incubated for 48 hrs by sulforhodamine B assay relative to control; assay type: functional; how it was run: as §1
[22] = test system: HCT-15; experiment: Antiproliferative activity against human HCT-15 cells assessed as cell growth inhibition at 10 uM incubated for 48 hrs by sulforhodamine B assay relative to control; assay type: functional
How it was run: (§3)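 NCI-60 one-dose prescreen at 10^-5 M. Cells grown in RPMI 1640 with 5% FBS and 2 mM glutamine, preincubated 24 h, then exposed 48 h at 37 °C. Adherent lines TCA-fixed, SRB-stained, A515 read. Growth percent relative to time-zero and control; negative values mean cell kill.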

[23] = test system: HCT-116; experiment: Antiproliferative activity against human HCT-116 cells assessed as cell growth inhibition at 10 uM incubated for 48 hrs by sulforhodamine B assay relative to control; assay type: functional; how it was run: as §3
[24] = test system: NCI-H522; experiment: Antiproliferative activity against human NCI-H522 cells assessed as cell growth inhibition at 10 uM incubated for 48 hrs by sulforhodamine B assay relative to control; assay type: functional; how it was run: as §1
[25] = test system: NCI-H226; experiment: Antiproliferative activity against human NCI-H226 cells assessed as cell growth inhibition at 10 uM incubated for 48 hrs by sulforhodamine B assay relative to control; assay type: functional; how it was run: as §1
[26] = test system: HOP-92; experiment: Antiproliferative activity against human HOP-92 cells assessed as cell growth inhibition at 10 uM incubated for 48 hrs by sulforhodamine B assay relative to control; assay type: functional; how it was run: as §3
[27] = test system: EKVX; experiment: Antiproliferative activity against human EKVX cells assessed as cell growth inhibition at 10 uM incubated for 48 hrs by sulforhodamine B assay relative to control; assay type: functional; how it was run: as §3
[28] = test system: SR; experiment: Antiproliferative activity against human SR cells assessed as cell growth inhibition at 10 uM incubated for 48 hrs by sulforhodamine B assay relative to control; assay type: functional; how it was run: as §1
[29] = test system: MOLT-4; experiment: Antiproliferative activity against human MOLT-4 cells assessed as cell growth inhibition at 10 uM incubated for 48 hrs by sulforhodamine B assay relative to control; assay type: functional; how it was run: as §1
[30] = test system: HL-60; experiment: Antiproliferative activity against human HL-60 cells assessed as cell growth inhibition at 10 uM incubated for 48 hrs by sulforhodamine B assay relative to control; assay type: functional; how it was run: as §3
[31] = test system: CCRF-CEM; experiment: Antiproliferative activity against human CCRF-CEM cells assessed as cell growth inhibition at 10 uM incubated for 48 hrs by sulforhodamine B assay relative to control; assay type: functional; how it was run: as §2

c1ccc(Cn2cnc3ccc(-c4nc(-c5ccc6c(c5)ncn6C5CCCCC5)cn5ccnc45)cc32)cc1
logD at 1.417 h [1]: 1.61 | inhibition at 10 µM [2]: -35.7% | inhibition at 10 µM [3]: 99.6% | inhibition at 10 µM [4]: -70.1% | inhibition at 10 µM [5]: -51.4% | inhibition at 10 µM [6]: -35.4% | inhibition at 10 µM [7]: -76.9% | inhibition at 10 µM [8]: 80.1% | inhibition at 10 µM [9]: -71.8% | inhibition at 10 µM [10]: -19.4% | inhibition at 10 µM [11]: 99.5% | inhibition at 10 µM [12]: 97.5% | inhibition at 10 µM [13]: -29% | inhibition at 10 µM [14]: -31.2% | inhibition at 10 µM [15]: -36.7% | inhibition at 10 µM [16]: -87% | inhibition at 10 µM [17]: -22.8% | inhibition at 10 µM [18]: -67.4% | inhibition at 10 µM [19]: 80.4% | inhibition at 10 µM [20]: 97.8% | inhibition at 10 µM [21]: -39.4% | inhibition at 10 µM [22]: -9.03% | inhibition at 10 µM [23]: -75.8% | inhibition at 10 µM [24]: -35.2% | inhibition at 10 µM [25]: -63.1% | inhibition at 10 µM [26]: -83.6% | inhibition at 10 µM [27]: -12.2% | inhibition at 10 µM [28]: 94.5% | inhibition at 10 µM [29]: 95.6% | inhibition at 10 µM [30]: -20.8% | inhibition at 10 µM [31]: 94.4%
